Measurements as given in ChEMBL document CHEMBL2177074, “Variation of the net charge, lipophilicity, and side chain flexibility in Dmt(1)-DALDA: Effect on Opioid Activity and Biodistribution” (J Med Chem, 2012).
Calls of active or inactive are those of the source. Non-standard residues stand in square brackets, D forms with d. Residues, ends and D or L forms follow the SMILES beside them. Dmt = Cc1cc(O)cc(C)c1C[C@H](N)C(=O)O; dCit = NC(=O)NCCC[C@@H](N)C(=O)O; NMeNle = CCCC[C@H](NC)C(=O)O; Nle = CCCC[C@H](N)C(=O)O

How the values were obtained:
Mu-type opioid receptor [1] = biological target: Mu-type opioid receptor (Cavia porcellus, UniProt P97266); assay: (§1) Agonist activity at mu opioid receptor in guinea pig ileum; format: functional, tissue-based
Method in brief: (§2)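 Isolated tissue bioassays: mouse vas deferens and guinea pig ileum preparations. A [Leu5]enkephalin dose-response curve was run as standard on each preparation, and test IC50 values were normalized against it.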

[2] = biological target: Delta-type opioid receptor (Rattus norvegicus, UniProt P33533); assay: Displacement of [3H]DSLET from delta opioid receptor in rat brain membranes after 2 hrs; format: cell membranes
[3] = biological target: Delta-type opioid receptor (Mus musculus, UniProt P32300); assay: (§3) Agonist activity at delta opioid receptor in mouse vas deferens; format: functional, tissue-based; method in brief: as §2
Mu-type opioid receptor [4] = biological target: Mu-type opioid receptor (Rattus norvegicus, UniProt P33535); assay: Displacement of [3H]DAMGO from mu opioid receptor in rat brain membranes after 2 hrs; format: cell membranes
Brain [5] = assay: Blood brain barrier transport in ICR-CD1 mouse brain assessed as unidirectional initial influx rate at 30000 cpm/uL, iv; format: ADME, organism-based; details: in vivo
Mus musculus [6] = assay: Antinociceptive activity in CD1 mouse assessed as thermal-stimulus induced tail flick latency at 1 umol/kg, ip up to 120 mins; format: functional, organism-based
[7] = Metabolic stability in mouse plasma assessed as compound recovery after 2 hrs; format: ADME, cell-free; details: read-out: Stability
Method in brief: (§4)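 100 µg unlabelled peptide in Krebs-Henseleit buffer pH 7.4 incubated at 37 °C with shaking, in 250 µl mouse plasma or brain homogenate (150 µg protein). Aliquots quenched with TFA, heated 5 min at 95 °C, then centrifuged. Supernatants analysed by UPLC or HPLC (210 nm); recovery measured after 2 h.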

Mus musculus [8] = assay: Antinociceptive activity in sc dosed CD1 mouse assessed as thermal-stimulus induced tail flick latency after 2 to 3 hrs; format: functional, organism-based
Method in brief: (§5)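 Male CD-1 mice (25–35 g) dosed s.c. at 10 µl/g. Radiant-heat tail-flick latency measured with a 10 s cut-off and expressed as %MPE. At least three doses, 5–6 mice per dose.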

Mus musculus [9] = assay: Antinociceptive activity in sc dosed CD1 mouse assessed as thermal-stimulus induced tail flick latency after 1 hr relative to morphine; format: functional; method in brief: as §5
Mus musculus [10] = assay: Antinociceptive activity in CD1 mouse assessed as thermal-stimulus induced tail flick latency at 1 umol/kg, ip after 60 mins; format: functional, organism-based
Mus musculus [11] = assay: Antinociceptive activity in CD1 mouse assessed as thermal-stimulus induced tail flick latency at 1 umol/kg, ip after 45 mins; format: functional, organism-based
Brain [12] = assay: Blood brain barrier transport in ICR-CD1 mouse brain assessed as brain efflux rate coefficient at 30000 cpm/uL, iv; format: ADME, organism-based; details: in vivo
Mus musculus [13] = assay: Antinociceptive activity in sc dosed CD1 mouse assessed as thermal-stimulus induced tail flick latency after 1 hr; format: functional; method in brief: as §5
[14] = Metabolic stability in mouse brain assessed as compound recovery after 2 hrs; format: ADME, tissue-based; details: read-out: Stability; method in brief: as §4
[15] = biological target: Kappa-type opioid receptor (Cavia porcellus, UniProt P41144); assay: Displacement of [3H]U69,593 from kappa opioid receptor in guinea pig ileum membranes after 2 hrs; format: cell membranes, Membrane
Kidney = assay: Biodistribution in ICR-CD1 mouse kidney at 30000 cpm/uL, iv; format: ADME, organism-based; details: in vivo
Method in brief: (§6)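 After intravenous 125I-peptide, kidneys, liver and other organs collected immediately after brain dissection, weighed and gamma-counted. Serum obtained by centrifugation at 10 000 × g for 15 min. Results expressed as % of injected dose per g tissue, normalized to body weight.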

Liver = assay: Biodistribution in ICR-CD1 mouse liver at 30000 cpm/uL, iv; format: ADME, organism-based; details: in vivo; method in brief: as §6
Mus musculus [16] = assay: Antinociceptive activity in CD1 mouse assessed as AUC of thermal-stimulus induced tail flick latency assessed per min at 1 umol/kg, ip up to 120 mins; format: functional
Serum = assay: Biodistribution in ICR-CD1 mouse serum at 30000 cpm/uL, iv after 15 mins; format: ADME, organism-based; details: in vivo, 0.25 h; method in brief: as §6
[17] = biological target: Mu-type opioid receptor (Cavia porcellus) (UniProt P97266); assay: as §1; format: functional, tissue-based; method in brief: as §2
[18] = biological target: Delta-type opioid receptor (Mus musculus) (UniProt P32300); assay: as §3; format: functional, tissue-based; method in brief: as §2
Mus musculus [19] = assay: Antinociceptive activity in sc dosed CD1 mouse assessed as thermal-stimulus induced tail flick latency after 6 to 7 hrs; format: functional, organism-based; method in brief: as §5
Mus musculus [20] = assay: Antinociceptive activity in sc dosed CD1 mouse assessed as thermal-stimulus induced tail flick latency after 2 hrs; format: functional; method in brief: as §5
Mus musculus [21] = assay: Antinociceptive activity in CD1 mouse assessed as thermal-stimulus induced tail flick latency at 1 umol/kg, ip after 45 to 60 mins; format: functional, organism-based
Mus musculus [22] = assay: Antinociceptive activity in sc dosed CD1 mouse assessed as thermal-stimulus induced tail flick latency; format: functional; method in brief: as §5
[23] = Half life in sheep blood; format: ADME, cell-free, Ovis aries, Plasma
Mus musculus [24] = assay: Antinociceptive activity in sc dosed CD1 mouse assessed as thermal-stimulus induced tail flick latency after 30 mins; details: 0.5 h

Sequence of Delta-type opioid receptor (Mus musculus, UniProt P32300) (P32300 whole entry): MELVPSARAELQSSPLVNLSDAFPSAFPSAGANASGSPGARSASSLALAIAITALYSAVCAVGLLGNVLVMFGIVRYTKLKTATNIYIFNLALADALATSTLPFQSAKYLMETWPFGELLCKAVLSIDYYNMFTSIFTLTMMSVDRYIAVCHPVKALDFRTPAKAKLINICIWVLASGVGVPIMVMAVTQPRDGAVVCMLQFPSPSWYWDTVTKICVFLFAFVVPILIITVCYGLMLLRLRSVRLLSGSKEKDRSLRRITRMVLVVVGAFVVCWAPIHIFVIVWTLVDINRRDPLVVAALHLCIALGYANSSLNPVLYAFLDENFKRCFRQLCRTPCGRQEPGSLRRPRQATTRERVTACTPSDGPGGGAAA
Sequence of Mu-type opioid receptor (Cavia porcellus, UniProt P97266) (P97266 whole entry): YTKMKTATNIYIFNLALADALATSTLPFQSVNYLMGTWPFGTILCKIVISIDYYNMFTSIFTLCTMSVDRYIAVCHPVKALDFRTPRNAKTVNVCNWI
Sequence of Kappa-type opioid receptor (P41144 whole entry): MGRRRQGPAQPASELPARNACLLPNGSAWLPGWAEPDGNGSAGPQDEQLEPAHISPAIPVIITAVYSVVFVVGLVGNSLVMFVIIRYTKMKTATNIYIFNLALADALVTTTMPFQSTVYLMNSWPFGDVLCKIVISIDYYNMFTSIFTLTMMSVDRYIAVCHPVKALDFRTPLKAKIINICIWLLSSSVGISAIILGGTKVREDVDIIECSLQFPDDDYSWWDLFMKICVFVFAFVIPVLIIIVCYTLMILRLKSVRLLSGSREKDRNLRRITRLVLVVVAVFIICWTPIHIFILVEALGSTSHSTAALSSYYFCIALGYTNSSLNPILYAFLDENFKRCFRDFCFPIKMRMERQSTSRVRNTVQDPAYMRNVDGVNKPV
Sequence of Delta-type opioid receptor (Rattus norvegicus, UniProt P33533) (P33533 whole entry): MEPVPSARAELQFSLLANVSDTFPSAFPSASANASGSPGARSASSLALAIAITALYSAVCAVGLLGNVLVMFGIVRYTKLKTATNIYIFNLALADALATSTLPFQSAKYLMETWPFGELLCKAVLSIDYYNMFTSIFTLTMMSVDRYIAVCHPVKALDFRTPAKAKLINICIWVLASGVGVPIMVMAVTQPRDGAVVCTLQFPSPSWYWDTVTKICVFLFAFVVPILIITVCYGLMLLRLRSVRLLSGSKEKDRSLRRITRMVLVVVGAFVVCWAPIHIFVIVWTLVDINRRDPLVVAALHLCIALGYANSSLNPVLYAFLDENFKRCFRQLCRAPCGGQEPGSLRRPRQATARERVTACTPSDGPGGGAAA
Sequence of Mu-type opioid receptor (Rattus norvegicus, UniProt P33535) (P33535 whole entry): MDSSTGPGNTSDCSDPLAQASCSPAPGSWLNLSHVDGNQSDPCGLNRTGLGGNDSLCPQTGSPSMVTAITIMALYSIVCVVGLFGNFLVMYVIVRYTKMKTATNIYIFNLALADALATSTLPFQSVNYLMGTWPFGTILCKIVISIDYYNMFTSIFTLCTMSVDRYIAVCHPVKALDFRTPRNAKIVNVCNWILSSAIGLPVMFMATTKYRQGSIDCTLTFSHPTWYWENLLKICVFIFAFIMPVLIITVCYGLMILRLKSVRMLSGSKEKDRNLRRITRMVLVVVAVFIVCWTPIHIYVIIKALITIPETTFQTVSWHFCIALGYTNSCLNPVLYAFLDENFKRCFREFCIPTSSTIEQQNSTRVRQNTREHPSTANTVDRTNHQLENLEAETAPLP
Sequence of Delta-type opioid receptor (Mus musculus) (P32300 whole entry): as the sequence (P32300 whole entry) above
Sequence of Mu-type opioid receptor (Cavia porcellus) (P97266 whole entry): as the sequence (P97266 whole entry) above

SMILES	IC50 (Mu-type opioid receptor [1]) [nM]	Ki [2] [nM]	IC50 [3] [nM]	Ki (Mu-type opioid receptor [4]) [nM]	Kin (Brain [5]) [µL/g/min]	Activity (Mus musculus [6])	remaining at 2 h [7] [%]	Activity (Brain [12]) [min⁻¹]	remaining at 2 h [14] [%]	Ki [15] [nM]	Activity (Mus musculus [16]) [%.min]	Drug uptake (Serum)	further results
Cc1cc(O)cc(C)c1C[C@H](N)C(=O)N[C@H](CCCNC(N)=O)C(=O)N[C@H]1Cc2ccccc2CN([C@@H](CCCCN)C(N)=O)C1=O	49	56.9	1000	2.62	–	–	–	–	–	–	–	–	–
Cc1cc(O)cc(C)c1C[C@H](N)C(=O)N[C@H](CCCNC(N)=O)C(=O)N[C@@H](Cc1ccccc1)C(=O)N[C@@H](CCCCN)C(N)=O	0.31	50	1.4	0.57	14.91	Active	98.3	0.027	96.2	20.9	521	Active	Activity (Mus musculus [8]): Active; Ratio (Mus musculus [9]): 29; Activity (Mus musculus [10]): Active; Activity (Mus musculus [11]): Active; ED50 (Mus musculus [13]): 0.23 µmol/kg; Drug uptake (Kidney): Active; Drug uptake (Liver): Active
Cc1cc(O)cc(C)c1C[C@H](N)C(=O)N[C@H](CCCN=C(N)N)C(=O)N[C@H]1Cc2ccccc2CN(CC(N)=O)C1=O	–	–	–	–	14.89	–	107	0.096	99.6	–	–	Active	Drug uptake (Kidney): Active
CCCC[C@@H](C(N)=O)N1Cc2ccccc2C[C@H](NC(=O)[C@@H](CCCNC(N)=O)NC(=O)[C@@H](N)Cc2c(C)cc(O)cc2C)C1=O	–	3.18	1.16	0.93	–	–	–	–	–	11.1	–	–	IC35 [17]: 0.78 nM
CCCC[C@@H](C(N)=O)N(C)C(=O)[C@H](Cc1ccccc1)NC(=O)[C@@H](CCCNC(N)=O)NC(=O)[C@@H](N)Cc1c(C)cc(O)cc1C (H-[Dmt][dCit]F[NMeNle]-NH2)	0.65	5.03	1.5	2.92	–	–	–	–	–	> 10	–	–	–
Cc1cc(O)cc(C)c1C[C@H](N)C(=O)N[C@H](CCCNC(=N)N)C(=O)N[C@H]1Cc2ccccc2CN([C@@H](CCCCN)C(N)=O)C1=O	76	38.6	–	0.61	–	–	–	–	–	–	–	–	IC25 [18]: 64 nM
Cc1cc(O)cc(C)c1C[C@H](N)C(=O)N[C@H](CCCNC(=N)N)C(=O)N[C@H]1Cc2ccccc2CN(CC(N)=O)C1=O	–	–	–	–	–	Active	–	–	–	–	253	–	Ratio (Mus musculus [9]): 14; Activity (Mus musculus [19]): Dose-dependent effect; ED50 (Mus musculus [13]): 0.47 µmol/kg
Cc1cc(O)cc(C)c1C[C@H](N)C(=O)N[C@H](CCCNC(=N)N)C(=O)N[C@@H](Cc1ccccc1)C(=O)N(C)[C@@H](CCCCN)C(N)=O	8.3	309	7	0.26	18.11	Active	112	0.028	94	56.1	–	Active	ED50 (Mus musculus [20]): 0.13 µmol/kg; Activity (Mus musculus [19]): Dose-dependent effect; Activity (Mus musculus [21]): Active
CCCC[C@H](NC(=O)[C@H](Cc1ccccc1)NC(=O)[C@@H](CCCNC(=N)N)NC(=O)[C@@H](N)Cc1c(C)cc(O)cc1C)C(N)=O (H-[Dmt][dR]F[Nle]-NH2)	–	–	–	–	–	Active	–	–	–	–	65	–	ED50 (Mus musculus [22]): > 6 µmol/kg; Activity (Mus musculus [10]): Active
Cc1cc(O)cc(C)c1C[C@H](N)C(=O)N[C@H](CCCNC(N)=O)C(=O)N[C@@H](Cc1ccccc1)C(=O)N(C)[C@@H](CCCCN)C(N)=O	1.01	39.2	4.4	0.94	11.35	Active	104	0.01	95	11.5	1412	Active	Activity (Mus musculus [8]): Active; Ratio (Mus musculus [9]): 41; Activity (Mus musculus [21]): Active; ED50 (Mus musculus [13]): 0.16 µmol/kg
CCCC[C@@H](C(N)=O)N(C)C(=O)[C@H](Cc1ccccc1)NC(=O)[C@@H](CCCN=C(N)N)NC(=O)[C@@H](N)Cc1c(C)cc(O)cc1C	4.35	16	1.5	0.26	–	–	–	–	–	14.4	–	–	–
Cc1cc(O)cc(C)c1C[C@H](N)C(=O)N[C@H](CCCNC(=N)N)C(=O)N[C@@H](Cc1ccccc1)C(=O)N[C@@H](CCCCN)C(N)=O	–	–	–	–	9.44	Active	94.7	0.058	103	–	750	Active	ED50 (Mus musculus [20]): 0.15 µmol/kg; Activity (Mus musculus [10]): Active; Activity (Mus musculus [19]): Dose-dependent effect; half-life [23]: 1.8 h; Drug uptake (Kidney): Active
C[C@@H](NC(=O)[C@@H](N)Cc1ccc(O)cc1)C(=O)N[C@@H](Cc1ccccc1)C(=O)NCC(=O)N[C@@H](Cc1ccc(O)cc1)C(=O)N1CCC[C@H]1C(=O)N[C@@H](CO)C(N)=O [DERMORPHIN]	–	–	–	–	–	–	–	–	–	–	46	–	–
CCCC[C@@H](C(N)=O)N1Cc2ccccc2C[C@H](NC(=O)[C@@H](CCCN=C(N)N)NC(=O)[C@@H](N)Cc2c(C)cc(O)cc2C)C1=O	1.45	7.46	3.1	0.43	–	–	–	–	–	1.12	–	–	–
CCCC[C@H](NC(=O)[C@H](Cc1ccccc1)NC(=O)[C@@H](CCCNC(N)=O)NC(=O)[C@@H](N)Cc1c(C)cc(O)cc1C)C(N)=O (H-[Dmt][dCit]F[Nle]-NH2)	0.89	3.98	4.7	0.79	–	–	–	–	–	98.5	–	–	–
CCCC[C@H](NC(=O)[C@H](Cc1ccccc1)NC(=O)[C@@H](CCCN=C(N)N)NC(=O)[C@@H](N)Cc1c(C)cc(O)cc1C)C(N)=O (H-[Dmt][dR]F[Nle]-NH2)	2.2	15.2	6.2	0.23	8.48	–	90.2	-0.039	104	16.2	–	Active	Drug uptake (Liver): Active
CN1CC[C@]23c4c5ccc(O)c4O[C@H]2[C@@H](O)C=C[C@H]3[C@H]1C5 [MORPHINE]	–	–	–	–	–	–	–	–	–	–	66	–	ED50 (Mus musculus [24]): 6.6 µmol/kg
